Drawing on ChEMBL document CHEMBL2046381, “Defining the mechanism of action and enzymatic selectivity of psammaplin A against its epigenetic targets” (J Med Chem, 2012), this text covers inhibition and IC50 for 37 molecules.

Assay [1] concerns the target T1, Histone deacetylase-like amidohydrolase (Alcaligenes sp. (strain DSM 11172) (Bordetella sp. (strain FB188))) (UniProt Q70I53).
T1 sequence (whole entry): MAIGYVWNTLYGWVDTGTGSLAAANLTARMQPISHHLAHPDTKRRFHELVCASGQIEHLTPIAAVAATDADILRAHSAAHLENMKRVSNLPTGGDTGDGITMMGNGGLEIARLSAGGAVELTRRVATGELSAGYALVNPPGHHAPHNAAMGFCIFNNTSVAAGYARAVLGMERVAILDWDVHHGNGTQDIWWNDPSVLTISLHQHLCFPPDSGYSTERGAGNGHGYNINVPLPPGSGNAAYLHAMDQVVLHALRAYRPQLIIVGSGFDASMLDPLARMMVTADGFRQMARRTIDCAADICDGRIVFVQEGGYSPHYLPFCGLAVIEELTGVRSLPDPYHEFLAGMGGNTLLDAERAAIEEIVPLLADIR
The assay is described as follows: Inhibition of Bordetella sp. (strain FB188) N-terminus His-tagged HDAH expressed in Escherichia coli BL21 (DE3) up to 100 uM. The following applies: Alcaligenaceae bacterium FB188. The essentials: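 Recombinant N-terminal His6-tagged HDAH from Bordetella strain FB188, expressed in E. coli BL21, purified on zinc-loaded His-Trap column, eluted with 500 mM imidazole, dialyzed into assay buffer (>98% pure by SDS-PAGE). Tested directly against compounds; thiols generated in situ from disulfides with TCEP.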

The target of assay [2] is T2, Protein deacetylase HDAC6 (Homo sapiens, UniProt Q9UBN7).
T2 sequence (Q9UBN7 whole entry): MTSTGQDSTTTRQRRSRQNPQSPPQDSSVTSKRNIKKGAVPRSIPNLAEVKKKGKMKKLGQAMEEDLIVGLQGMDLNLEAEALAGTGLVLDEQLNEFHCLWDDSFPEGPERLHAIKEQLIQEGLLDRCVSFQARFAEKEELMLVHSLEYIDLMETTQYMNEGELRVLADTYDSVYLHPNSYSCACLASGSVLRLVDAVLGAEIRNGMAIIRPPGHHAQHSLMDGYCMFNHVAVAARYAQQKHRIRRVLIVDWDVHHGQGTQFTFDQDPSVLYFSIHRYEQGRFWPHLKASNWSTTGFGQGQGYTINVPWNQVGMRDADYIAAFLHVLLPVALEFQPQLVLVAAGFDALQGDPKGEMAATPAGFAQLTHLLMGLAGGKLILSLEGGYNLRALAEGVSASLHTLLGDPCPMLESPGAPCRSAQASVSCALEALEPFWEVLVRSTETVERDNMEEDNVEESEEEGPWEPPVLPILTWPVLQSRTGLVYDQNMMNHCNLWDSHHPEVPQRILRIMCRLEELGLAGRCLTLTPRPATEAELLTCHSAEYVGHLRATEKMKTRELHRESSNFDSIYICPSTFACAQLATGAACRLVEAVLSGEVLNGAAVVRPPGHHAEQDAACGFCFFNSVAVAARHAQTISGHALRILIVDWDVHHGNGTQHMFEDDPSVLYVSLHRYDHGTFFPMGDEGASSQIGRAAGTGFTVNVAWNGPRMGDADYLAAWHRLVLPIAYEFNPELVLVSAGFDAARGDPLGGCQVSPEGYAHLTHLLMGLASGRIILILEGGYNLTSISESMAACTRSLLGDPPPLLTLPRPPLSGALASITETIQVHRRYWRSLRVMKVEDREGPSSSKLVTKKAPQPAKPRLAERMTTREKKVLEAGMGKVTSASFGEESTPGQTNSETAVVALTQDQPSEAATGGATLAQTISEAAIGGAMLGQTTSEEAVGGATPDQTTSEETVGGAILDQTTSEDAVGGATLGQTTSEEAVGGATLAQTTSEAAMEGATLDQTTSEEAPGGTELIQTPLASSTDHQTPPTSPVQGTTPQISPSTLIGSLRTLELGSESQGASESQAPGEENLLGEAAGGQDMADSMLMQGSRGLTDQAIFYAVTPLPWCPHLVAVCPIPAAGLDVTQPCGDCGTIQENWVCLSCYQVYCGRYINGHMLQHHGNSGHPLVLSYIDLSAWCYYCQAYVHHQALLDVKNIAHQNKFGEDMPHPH
As to the kind of experiment: Inhibition of human recombinant HDAC6 using Boc-lys(Ac)-AMC as substrate preincubated for 20 mins with substrate measured after 60 mins by fluorescence analysis.

In another assay the target is Histone deacetylase 1 (Homo sapiens, UniProt Q13547). The assay is described as follows: Inhibition of human recombinant HDAC1 using Boc-lys(Ac)-AMC as substrate preincubated for 20 mins with substrate measured after 60 mins by fluorescence analysis.
The target in assay [3] is DNA (cytosine-5)-methyltransferase 1 (Homo sapiens, UniProt P26358). The assay is described as follows: Inhibition of full length N-terminal His6-tagged human DNMT1 at 120 uM after 1 hr by fluorescence analysis. The method in brief: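 Baculovirus-expressed DNMT1 (80 nM final) with SAM (10 μM final) and hemimethylated hairpin oligo (125 nM final) in MOPS buffer pH 6.5 with 1 mM DTT, 1 h room temperature. Stopped with Gla1 plus 125 μM SAH, developed 7 h; fluorescence Ex 485/Em 520 nm. Thiols made in situ by TCEP reduction; no SAM as full-inhibition control.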

pIC50: −log10 of the molar value. The source made the active and inactive calls.

Chain of Histone deacetylase 1 (Q13547 whole entry): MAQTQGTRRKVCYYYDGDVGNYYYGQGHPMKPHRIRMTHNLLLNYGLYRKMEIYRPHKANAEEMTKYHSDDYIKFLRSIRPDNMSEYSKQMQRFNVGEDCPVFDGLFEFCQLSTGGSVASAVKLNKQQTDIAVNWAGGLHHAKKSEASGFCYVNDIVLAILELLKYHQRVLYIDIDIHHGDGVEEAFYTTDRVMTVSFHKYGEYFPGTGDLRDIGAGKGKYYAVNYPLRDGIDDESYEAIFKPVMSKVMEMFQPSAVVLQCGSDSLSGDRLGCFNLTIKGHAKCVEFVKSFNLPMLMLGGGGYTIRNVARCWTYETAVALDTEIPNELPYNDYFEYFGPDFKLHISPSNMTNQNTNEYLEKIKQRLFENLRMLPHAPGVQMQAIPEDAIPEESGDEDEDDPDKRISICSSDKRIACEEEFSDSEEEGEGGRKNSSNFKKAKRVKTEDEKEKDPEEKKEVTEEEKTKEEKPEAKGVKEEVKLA
Chain of DNA (cytosine-5)-methyltransferase 1 (P26358 whole entry): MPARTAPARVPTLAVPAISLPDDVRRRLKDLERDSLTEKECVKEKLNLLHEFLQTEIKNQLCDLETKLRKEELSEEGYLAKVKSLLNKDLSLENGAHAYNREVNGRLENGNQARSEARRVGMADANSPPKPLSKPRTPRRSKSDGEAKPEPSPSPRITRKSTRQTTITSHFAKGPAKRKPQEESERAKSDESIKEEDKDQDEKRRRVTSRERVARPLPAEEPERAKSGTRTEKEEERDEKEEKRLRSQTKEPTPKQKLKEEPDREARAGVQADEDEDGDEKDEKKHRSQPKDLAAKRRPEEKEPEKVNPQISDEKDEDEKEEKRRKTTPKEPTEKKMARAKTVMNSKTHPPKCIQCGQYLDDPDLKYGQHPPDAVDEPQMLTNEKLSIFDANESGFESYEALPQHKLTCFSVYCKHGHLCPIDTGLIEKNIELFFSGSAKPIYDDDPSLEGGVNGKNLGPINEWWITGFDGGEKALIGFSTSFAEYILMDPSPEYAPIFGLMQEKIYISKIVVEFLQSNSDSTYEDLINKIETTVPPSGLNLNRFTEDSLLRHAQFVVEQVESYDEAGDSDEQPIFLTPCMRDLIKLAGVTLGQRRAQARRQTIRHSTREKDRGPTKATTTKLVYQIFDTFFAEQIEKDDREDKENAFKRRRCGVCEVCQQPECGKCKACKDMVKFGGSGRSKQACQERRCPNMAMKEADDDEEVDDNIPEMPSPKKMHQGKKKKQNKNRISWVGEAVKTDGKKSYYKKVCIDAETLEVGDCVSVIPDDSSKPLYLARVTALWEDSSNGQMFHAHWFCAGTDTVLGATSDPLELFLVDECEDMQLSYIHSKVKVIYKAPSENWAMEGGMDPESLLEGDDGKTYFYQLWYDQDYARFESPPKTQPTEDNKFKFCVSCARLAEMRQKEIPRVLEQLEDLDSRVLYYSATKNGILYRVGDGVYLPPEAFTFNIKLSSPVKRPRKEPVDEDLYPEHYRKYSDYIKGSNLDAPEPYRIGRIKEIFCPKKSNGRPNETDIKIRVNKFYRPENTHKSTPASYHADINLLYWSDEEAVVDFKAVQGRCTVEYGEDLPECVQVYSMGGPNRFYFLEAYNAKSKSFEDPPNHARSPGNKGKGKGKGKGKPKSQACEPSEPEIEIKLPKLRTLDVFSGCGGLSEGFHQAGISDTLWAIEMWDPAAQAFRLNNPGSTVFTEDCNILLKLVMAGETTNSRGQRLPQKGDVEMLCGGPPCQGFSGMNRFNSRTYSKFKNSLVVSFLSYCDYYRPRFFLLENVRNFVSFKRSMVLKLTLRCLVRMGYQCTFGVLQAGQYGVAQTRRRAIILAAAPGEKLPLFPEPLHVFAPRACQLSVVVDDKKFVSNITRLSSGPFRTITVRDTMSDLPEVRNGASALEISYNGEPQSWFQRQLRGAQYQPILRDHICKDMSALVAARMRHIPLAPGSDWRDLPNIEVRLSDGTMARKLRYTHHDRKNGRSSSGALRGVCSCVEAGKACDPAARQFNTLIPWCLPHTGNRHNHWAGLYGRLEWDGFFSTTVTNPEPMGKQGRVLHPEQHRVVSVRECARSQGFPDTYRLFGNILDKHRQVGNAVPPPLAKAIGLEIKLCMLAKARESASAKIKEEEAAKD

As to `O=C(NCCSSCCNC(=O)/C(Cc1ccc(F)cc1)=N/O)/C(Cc1ccc(F)cc1)=N/O`, the inhibition result in assay [1] was “inactive”.

For the molecule `CSc1ccc(C/C(=N\O)C(=O)NCCSSCCNC(=O)/C(Cc2ccc(SC)c(Br)c2)=N/O)cc1Br`, in assay [1], the inhibition entry was “inactive”.

Take `COc1cc(C/C(=N\O)C(=O)NCCSSCCNC(=O)/C(Cc2cc(I)c(OC)c(OC)c2)=N/O)cc(I)c1OC`: the inhibition result in assay [1] is “inactive”.

Turning to `O=C(NCCSSCCNC(=O)/C(Cc1ccc(O)cc1)=N/O)/C(Cc1ccc(O)cc1)=N/O`, the inhibition entry in assay [1] was “inactive”.

Regarding `CN(C)c1ccc(C/C(=N\O)C(=O)NCCSSCCNC(=O)/C(Cc2ccc(N(C)C)c(Br)c2)=N/O)cc1Br`, the inhibition result in assay [1] is “inactive”.

Broadly, the pIC50 is the negative decadic logarithm of the IC50, by convention in mol/L. For the molecule `CN(C)c1ccc(C/C(=N\O)C(=O)NCCS)cc1Br`, the negative logarithm of the IC50 (pIC50) in assay [2] was 6.15; at Histone deacetylase 1, 8.40. Further, the inhibition entry in assay [1] and in assay [3] was “inactive” throughout.

With `COc1cc(C/C(=N\O)C(=O)NCCS)cc(I)c1OC`, the values for the pIC50 (in assay [2]; on Histone deacetylase 1) were 6.57 and 9.00, respectively. Also, the inhibition entry in assay [1] and in assay [3] was “inactive” in each case.

Take `O=C(NCCS)/C(Cc1cc(Br)cc([N+](=O)[O-])c1)=N/O`: the pIC50 in assay [2] is 6.13; on Histone deacetylase 1, 8.30. Moreover, the inhibition result in assay [1] and in assay [3] was “inactive” in each case.

With `O=C(NCCS)/C(Cc1cc(Br)c(O)c(Br)c1)=N/O`, the pIC50 in assay [2] is 6.10; at Histone deacetylase 1, 9.70. The inhibition result in assay [1] and in assay [3] was “inactive” in each case.

On to `O=C(NCCSSCCNC(=O)/C(Cc1cccc([N+](=O)[O-])c1)=N/O)/C(Cc1cccc([N+](=O)[O-])c1)=N/O`, for which, in assay [1], the inhibition result is “inactive”.

With `CN(C)c1ccc(C/C(=N\O)C(=O)NCCSSCCNC(=O)/C(Cc2ccc(N(C)C)cc2)=N/O)cc1`, in assay [1], the inhibition entry is “inactive”.

As to `O=C(NCCS)/C(Cc1cccc([N+](=O)[O-])c1)=N/O`, the pIC50 was 5.92 in assay [2] and 9.00 on Histone deacetylase 1. For the same molecule, the inhibition entry in assay [1] and in assay [3] was “inactive” throughout.

Consider `COc1ccc(CC(=O)C(=O)NCCSC)cc1Br`, for which the negative logarithm of the IC50 (pIC50) (in assay [2]; at Histone deacetylase 1) was < 4.30 in each case. The inhibition entry in assay [1] is “inactive”.

Take `O=C(NCCS)/C(Cc1ccc(F)cc1)=N/O`: the pIC50 in assay [2] was 5.54; on Histone deacetylase 1 it was 8.15. Further, the inhibition result in assay [1] and in assay [3] was “inactive” in each case.

For the molecule `COc1ccc(CC(=O)C(=O)NCCSSCCNC(=O)C(=O)Cc2ccc(OC)c(Br)c2)cc1Br`, the pIC50 in assay [2] was 5.10; on Histone deacetylase 1 it was 5.05. In assay [1], the inhibition result is “inactive”.

Turning to `O=C(NCCSSCCNC(=O)/C(Cc1cc(Br)cc([N+](=O)[O-])c1)=N/O)/C(Cc1cc(Br)cc([N+](=O)[O-])c1)=N/O`, in assay [1], the inhibition result was “inactive”.

Take `CO/N=C(\Cc1ccc(OC)c(Br)c1)C(=O)NCCS`: the pIC50 in assay [2] is 5.57; on Histone deacetylase 1 it was 7.82. Also, the inhibition result in assay [1] and in assay [3] was “inactive” in each case.

Turning to `CSc1ccc(C/C(=N\O)C(=O)NCCSSCCNC(=O)/C(Cc2ccc(SC)cc2)=N/O)cc1`, in assay [1], the inhibition entry is “inactive”.

Turning to `COc1ccc(C/C(=N\O)C(=O)NCCS)cc1OC`, the pIC50 in assay [2] is 5.57; at Histone deacetylase 1, 8.52. Besides, the inhibition result in assay [1] and in assay [3] was “inactive” in each case.

Regarding `CSc1ccc(C/C(=N\O)C(=O)NCCS)cc1`, the pIC50 was 5.89 in assay [2] and 8.70 at Histone deacetylase 1. The inhibition entry in assay [1] and in assay [3] was “inactive” in each case.

On to `COc1ccc(C/C(=N\O)C(=O)NCCSSCCNC(=O)/C(Cc2ccc(OC)c(I)c2)=N/O)cc1I`, for which the inhibition result in assay [1] is “inactive”.

With `COc1cc(C/C(=N\O)C(=O)NCCSSCCNC(=O)/C(Cc2ccc(SC)c(OC)c2)=N/O)ccc1SC`, the inhibition result in assay [1] is “inactive”.

Regarding `O=C(NCCSSCCNC(=O)/C(Cc1cc(Br)c(O)c(Br)c1)=N/O)/C(Cc1cc(Br)c(O)c(Br)c1)=N/O`, in assay [1], the inhibition entry is “inactive”.

Take `COc1ccc(C/C(=N\N)C(=O)NCCSSCCNC(=O)/C(Cc2ccc(OC)c(Br)c2)=N/N)cc1Br`: the pIC50 was < 4.30 in assay [2] and 5.52 at Histone deacetylase 1. For the same molecule, the inhibition entry in assay [1] was “inactive”.

Consider `COc1ccc(C/C(=N\O)C(=O)NCCSSCCNC(=O)/C(Cc2ccc(OC)c(OC)c2)=N/O)cc1OC`, for which the inhibition entry in assay [1] is “inactive”.

`CSc1ccc(C/C(=N\O)C(=O)NCCS)cc1Br`: the values for the negative-log IC50 (pIC50) (in assay [2]; on Histone deacetylase 1) were 6.72 and 9.32, respectively. Also, the inhibition entry in assay [1] and in assay [3] was “inactive” throughout.

As for `COc1cc(C/C(=N\O)C(=O)NCCS)ccc1SC`, the pIC50 was 5.85 in assay [2] and 9.22 at Histone deacetylase 1. In addition, in assay [1], the inhibition entry is “inactive”.

`CO/N=C(\Cc1ccc(OC)c(Br)c1)C(=O)NCCSC`: the pIC50 (in assay [2]; at Histone deacetylase 1) was < 4.30 throughout. In assay [1], the inhibition result is “inactive”.

In the case of `COc1ccc(C/C(=N\O)C(=O)NCCSC)cc1Br`, the pIC50 is < 4.30 in assay [2] and 4.63 at Histone deacetylase 1.

`O=C(NCCCSCCNC(=O)/C(Cc1ccc(O)c(Br)c1)=N/O)/C(Cc1ccc(O)c(Br)c1)=N/O`: the inhibition entry in assay [1] and in assay [3] was “inactive” throughout.

`COc1ccc(CC(=O)C(=O)NCCS)cc1Br`: the pIC50 in assay [2] is 6.60; at Histone deacetylase 1, 5.96. Moreover, in assay [1], the inhibition entry is “inactive”.

Consider `COc1ccc(C/C(=N\N)C(=O)NCCSC)cc1Br`, for which the pIC50 in assay [2] is < 4.30; at Histone deacetylase 1, 4.90. Besides, in assay [1], the inhibition entry was “inactive”.

With `CO/N=C(\Cc1ccc(OC)c(Br)c1)C(=O)NCCSSCCNC(=O)/C(Cc1ccc(OC)c(Br)c1)=N/OC`, the pIC50 in assay [2] is < 4.30; on Histone deacetylase 1, 6.66. In addition, in assay [1], the inhibition result is “inactive”.

For `COc1ccc(C/C(=N\N)C(=O)NCCS)cc1Br`, the results for the pIC50 (in assay [2]; at Histone deacetylase 1) were 6.49 and 8.22, respectively. In addition, the inhibition entry in assay [1] was “inactive”.

`O=C(NCCCCCCNC(=O)/C(Cc1ccc(O)c(Br)c1)=N/O)/C(Cc1ccc(O)c(Br)c1)=N/O`: the inhibition result in assay [1] and in assay [3] was “inactive” throughout.

Regarding `COc1ccc(C/C(=N\O)C(=O)NCCSSCCNC(=O)/C(Cc2ccc(OC)c(Br)c2)=N/O)cc1Br`, the pIC50 in assay [2] was 5.70; on Histone deacetylase 1, 7.37.

Turning to `O=C(CCc1ccc(O)c(Br)c1)NCCSSCCNC(=O)CCc1ccc(O)c(Br)c1`, the values for the pIC50 (in assay [2]; at Histone deacetylase 1) were 4.69 and < 4.30, respectively. In addition, the inhibition result in assay [1] is “inactive”.
